The EternaBench riboswitch data

Test system: MS2 coat protein
Assay: apparent Kd, MS2 coat protein; higher = weaker binding; RNA-MaP array; FMN 200 µM where present
Method in brief: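 In 100 mM Tris-HCl pH 7.5, 80 mM KCl, 4 mM MgCl2, BSA, DTT, yeast tRNA and Tween-20, SNAP-549-labelled MS2 coat protein was titrated from 0.7 or 1.5 nM, doubling to 3 µM, over designs transcribed by stalled E. coli RNA polymerase on Illumina sequencing-chip clusters. This was done first without ligand, then with ligand held constant. After green signal was normalised to red-channel RNA signal and control-cluster median Fmax, the apparent Kd was taken as the median of filtered per-cluster binding-curve fits.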

[1] = designed as: OFF switch for flavin mononucleotide, no ligand
[2] = ligand present: flavin mononucleotide, designed as: OFF switch for flavin mononucleotide
[3] = designed as: ON switch for flavin mononucleotide, no ligand
[4] = ligand present: flavin mononucleotide, designed as: ON switch for flavin mononucleotide

Sequence: GGAUGACAAAGUCAUCCAAUACGAACAUGAGGAUCACCCAUGUAGGAUAUGCUUCUCAAAGAGAAGCAGAAGGACAUGUGUCUU
- apparent Kd [1]: 28.7 nM
- apparent Kd [2]: 158 nM

Sequence: GGAUGACAAAGUCAUCCUAAACGAACAUGAGGAUCACCCAUGUAGGAUAUGCAACUCAAAGAGUUGCAGAAGGACAUGUGCCUU
- apparent Kd [1]: 37.2 nM
- apparent Kd [2]: 230 nM

Sequence: GGAUGACAAAGUCAUCCUAUUCGAACAUGAGGAUCACCCAUGUAGGAUAUGCAACUCAAAGAGUUGCAGAAGGACAUGUGCCUU
- apparent Kd [1]: 30.9 nM
- apparent Kd [2]: 153 nM

Sequence: GGAUGACAAAGUCAUCCUUAACGAACAUGAGGAUCACCCAUGUAGGAUAUGGUACUCAAAGAGUACCAGAAGGACAUGUGCCUU
- apparent Kd [1]: 34.3 nM
- apparent Kd [2]: 203 nM

Sequence: GGAUGAUUAAUAGGAUAUUAUUUGUAAAAUGGUUAAGAAGGAUUAAUGAUUUAAACGACCAGAUACAUGAGGAUCACCCAUGUA
- apparent Kd [3]: 24.4 nM
- apparent Kd [4]: 21.9 nM

Sequence: GGAUGCCGCUCAGGAUAUGUGGGUUGUCUAGUAUUUAGAUUCCACAUGAGGAUCACCCAUGUAACACAGAAGGGAGAUGGUGAU
- apparent Kd [3]: 214 nM
- apparent Kd [4]: 22.7 nM

Sequence: GGAUGGACCCAGAAGGGCAGAUCCCGAGGAAUUUGAGAUGAGCGGAUAUGUAGGAUAUGGGUGGACAUGAGGAUCACCCAUGUC
- apparent Kd [3]: 176 nM
- apparent Kd [4]: 42.6 nM

Sequence: GGAUGGGACAGAGGAUAUACGUGCUAGAGAUACUAGCAAAAUUUCCUCACAUGAGGAUCACCCAUGUAGAAGGCUGUCCUAUCG
- apparent Kd [1]: 15.2 nM
- apparent Kd [2]: 513 nM

Sequence: GGAUGUCAAAGACAUCCAAUUCGAACAUGAGGAUCACCCAUGUAGGAUAUGCUACUCAAAGAGUAGCAGAAGGACAUGUGCUUU
- apparent Kd [1]: 36.6 nM
- apparent Kd [2]: 183 nM

Sequence: GGAUUACAUGAGGAUCACCCAUGUGAGGAUAUCGAUGUCCUCAAUGAAGUGCGGGACUCGAGAAGGCACUUGGA
- apparent Kd [1]: 78.5 nM
- apparent Kd [2]: 108 nM

Sequence: GGAUUGAAUGAGGAUAUCGUAUUAGGUGUAAUGCGAGAAGGCAUGACAUGAGGAUCACCCAUGUAGUGUGGGUU
- apparent Kd [1]: 509 nM
- apparent Kd [2]: 772 nM

Sequence: GGAUUUACUGAGGAUAUUGCAUUACCCGAUUGAUAAGAAGGCAGAACAUGAGGAUCACCCAUGUGGGUAGUCAA
- apparent Kd [1]: 17.4 nM
- apparent Kd [2]: 16.4 nM

Sequence: GGCAUAAUGUAGGAUAUCGUAUUGGAAACAAUACGAGAAGGGCAAACAUGAGGAUCACCCAUGUUCCUUAAGCC
- apparent Kd [1]: 18.5 nM
- apparent Kd [2]: 19 nM

Sequence: GGCCCACAAGGAUAUACAUGAGGAUCACCCAUGUAAAUCUCAGGUAGUAUGUGGGUGUGUAGAAGGUGUUAGCC
- apparent Kd [1]: 15.2 nM
- apparent Kd [2]: 14.4 nM

Sequence: GGCGAACAGGCUAACAUGAGGAUCACCCAUGUGGACUCAUGCGAGGAUAUCGGGAAGGAGGAUUCCGAGAAGGUGCGGUGAGCC
- apparent Kd [3]: 788 nM
- apparent Kd [4]: 304 nM

Sequence: GGCGACCUAGGAUAUACAUGAGGAUCACCCAUGUUUAUCUAAUAGAUGAAGACGGGUUGUAGAAGGAGGAAAAU
- apparent Kd [1]: 15.6 nM
- apparent Kd [2]: 19.4 nM

Sequence: GGCGGGCGGGAGGAUAUUCGGGCUGUUUGGCUUGGAGAAGGCUCGACAUGAGGAUCACCCAUGUUUGGGUCGCC
- apparent Kd [1]: 16.2 nM
- apparent Kd [2]: 27 nM

Sequence: GGCUAGUCAGGAUAUACGAACAUGUCAAAAGACGUGAAGGGACAUGAGGAUCACCCAUGUAGAAGGGACUAGCC
- apparent Kd [1]: 22.8 nM
- apparent Kd [2]: 182 nM

Sequence: GGCUCAUUGACAUUAAUGUGCAGACAGGAUAUCCACCGCGGUUCCUACAUGAGGAUCACCCAUGUGGAGAAGGGUCGCUAAUGG
- apparent Kd [1]: 16.1 nM
- apparent Kd [2]: 43.6 nM

Sequence: GGCUGCGUUGUGAAGGAUAUCCGCGUCUGGACAUGAGGAUCACCCAUGUAUGCUUGGAUCGUGCCGGAGAAGGUCACGGGUGAUU
- apparent Kd [3]: 124 nM
- apparent Kd [4]: 46 nM

Sequence: GGCUUAAACACAGGAUAUGGCCUUAGAGUGAGGCCAGAAGGGUGAAGUUCUCAUACAUGAGGAUCACCCAUGUCAAGGAGGCUA
- apparent Kd [3]: 857 nM
- apparent Kd [4]: 201 nM

Sequence: GGGCCACAUGAGGAUCACCCAUGUAAACCCGUGCUCAGGGCACAGGAUAUGGGCCUGGAUGAGGCCCAGAAGGGUGGUCUGGCC
- apparent Kd [3]: 40.1 nM
- apparent Kd [4]: 16.3 nM

Sequence: GGGCCACAUGAGGAUCACCCAUGUAAGGAUAUGCUAGGGAUGGAAAAAAUUUCGCUAGGCAGAAGGUACUAAAG
- apparent Kd [1]: 32 nM
- apparent Kd [2]: 55.6 nM
